Screening data deposited in PubChem by Sanford-Burnham Center for Chemical Genomics.
Apaf1 inhib = inhibitors of human Apaf-1 apoptosome | O14727 | reconstituted apoptosome caspase-3 activity, DEVD-Rh110 fluorescence | inhibition, % at 20 µM | 330,000 compounds, 0.71% hits; active means inhibition of at least 40% at 20 µM;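 further: plate controls were DMSO wells for no effect and DEVD-CHO caspase inhibitor wells for full effect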
Target sequence (O14727 whole entry, looked up): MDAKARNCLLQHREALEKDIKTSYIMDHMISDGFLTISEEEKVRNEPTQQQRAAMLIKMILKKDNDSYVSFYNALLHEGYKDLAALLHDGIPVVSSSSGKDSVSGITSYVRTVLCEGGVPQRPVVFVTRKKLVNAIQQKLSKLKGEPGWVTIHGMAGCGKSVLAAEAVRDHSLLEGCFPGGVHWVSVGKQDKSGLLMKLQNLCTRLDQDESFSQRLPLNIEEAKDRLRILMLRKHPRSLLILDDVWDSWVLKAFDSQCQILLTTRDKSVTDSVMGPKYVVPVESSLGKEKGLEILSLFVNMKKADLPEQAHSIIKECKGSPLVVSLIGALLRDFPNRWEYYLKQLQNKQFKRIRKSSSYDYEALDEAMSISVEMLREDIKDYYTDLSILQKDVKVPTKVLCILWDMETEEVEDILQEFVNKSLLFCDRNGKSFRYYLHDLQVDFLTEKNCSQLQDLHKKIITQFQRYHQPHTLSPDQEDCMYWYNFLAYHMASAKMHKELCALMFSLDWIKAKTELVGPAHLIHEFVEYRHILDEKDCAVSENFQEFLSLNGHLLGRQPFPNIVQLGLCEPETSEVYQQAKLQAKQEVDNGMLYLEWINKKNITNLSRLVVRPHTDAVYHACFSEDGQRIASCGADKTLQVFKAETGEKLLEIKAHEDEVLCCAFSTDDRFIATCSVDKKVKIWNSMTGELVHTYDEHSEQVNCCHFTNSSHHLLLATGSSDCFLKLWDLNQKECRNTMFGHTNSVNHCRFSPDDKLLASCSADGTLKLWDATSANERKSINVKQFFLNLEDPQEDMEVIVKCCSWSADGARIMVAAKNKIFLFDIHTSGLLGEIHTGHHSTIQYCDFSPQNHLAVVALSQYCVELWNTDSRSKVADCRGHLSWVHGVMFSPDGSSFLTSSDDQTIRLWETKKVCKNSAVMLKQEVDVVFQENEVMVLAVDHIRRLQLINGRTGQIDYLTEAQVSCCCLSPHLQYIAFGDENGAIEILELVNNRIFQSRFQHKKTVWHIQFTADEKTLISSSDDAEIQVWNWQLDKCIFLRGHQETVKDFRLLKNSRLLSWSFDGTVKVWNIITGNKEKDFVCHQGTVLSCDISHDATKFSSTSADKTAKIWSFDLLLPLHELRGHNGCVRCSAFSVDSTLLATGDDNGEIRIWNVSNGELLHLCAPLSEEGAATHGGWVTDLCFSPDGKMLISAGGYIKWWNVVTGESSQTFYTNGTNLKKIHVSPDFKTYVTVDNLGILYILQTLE
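System: reconstituted apoptosome with Apaf-1, cytochrome c, caspase-9, procaspase-3, dATP; Signal: Rh110 fluorescence intensity; Schedule: 30 min compound preincubation, 50 min activation, room temperature; Reagent: cytochrome c trigger plus (Z-DEVD)2-Rh110 caspase-3 substrate.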
SENP1 inh = blocks the human SENP1 SUMO protease catalytic domain | Q9P0U3 | recombinant SENP1 catalytic domain, CyPet-SUMO1-YPet FRET cleavage | inhibition, % at 10 µM | 360,000 compounds, 0.21% hits | AID 624204;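 active means inhibition at least 30% at 10 µM, raw YFP signal under a set limit, fluorescence ratio 0.5 to 1.5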;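 further: 0% = enzyme with DMSO and 100% = no enzyme wells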
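Test system: recombinant human SENP1 catalytic domain, His6-tagged / Medium: pH 8 Tris buffer with EDTA, NaCl, BME, BSA, NP40, catalase / Also added: SUMO1 FRET substrate flanked by Cypet and Ypet, 25 nM / Times: 50 min reaction at room temperature / Signal: FRET, CFP and YFP emission / Control set: no-enzyme low control and enzyme-plus-DMSO high control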
SENP8 block-1 = inhibitors of human SENP8 protease; Q96LD8; inhibition, % at 20 µM; AID 602440; 360,000 compounds, 0.64% hits; recombinant SENP8, Nedd8 substrate fluorescence; in the data active means inhibition mostly above about 40%, no sharp cut-off; inactive means mostly below about 27%
SENP8 block-2 = blocks the human protease SENP8; 330,000 compounds, 1.2% hits; purified SENP8, Z-RLRGG-aminoluciferin cleavage, luminescence; inhibition, % at 10 µM; Q96LD8; in the data active means inhibition above about 50%
SENP6 inh = inhibitors of human SENP6 protease | Q9GZR1 | AID 2599 | inhibition, % at 10 µM | Recombinant SENP6 catalytic domain, aminoluciferin luminescence | 330,000 compounds, 1.8% hits;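 active means inhibition above about 50% at the single tested dose, limit read from the data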;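 further: plate controls were DMSO wells with enzyme for no effect and DMSO wells lacking enzyme for full effect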
SENP7 inh = inhibitors of human SENP7 protease. Q9BQF6. recombinant SENP7, Z-RLRGG-aminoluciferin luminescence, 40 min. inhibition, % at 5 µM. 330,000 compounds, 1.5% hits. AID 434973;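 active means inhibition above about 50% at the single test dose, limit read from the data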;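 further: plate controls were DMSO with enzyme for no effect and no enzyme buffer wells for full effect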
Apaf-1 inh conf2 = Apaf-1 inhibition, single-dose confirmed | inhibition, % at 20 µM | reconstituted apoptosome, caspase-3 DEVD-Rh110 fluorescence | 1,800 compounds, 25% hits | shares compounds with Apaf1 inhib;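 active means mean inhibition of at least 40% at 20 µM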;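 further: plate controls were DMSO wells for no effect and DEVD-CHO caspase inhibitor control wells for full effect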
Rh110 quench = Rh110 signal interference in Apaf-1 inhibitor counter-screen | activation (fluorescence interference), % at 20 µM | AID 504615 | shares compounds with Apaf1 inhib | Rh110 fluorescence interference, quenched caspase reaction | 1,800 tested, under 10 active;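 active means signal rise of 40% or more at 20 µM, treated as a fluorescence artifact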
Apaf1 inh interf = shows fluorescence interference in the Apaf-1 inhibitor assay format | shares compounds with Apaf1 inhib | fluorescence interference counterscreen, Apaf-1 assay format | 460 tested, under 10 active | IC50, µM; call rule not given here
Active calls of the source: *; x = no result given. Hits are enriched below; roughly 2.9% of the tested compounds scored in any of these assays.

SMILES	Apaf1 inhib	SENP1 inh	SENP8 block-1	SENP8 block-2	SENP6 inh	SENP7 inh	Apaf-1 inh conf2	Rh110 quench	others
COc1ccc(COC(=O)c2sc3nc4n(c(=O)c3c2C)CCC4)cc1	6	2	-36	-15	-17	-1	x	x
C#CCOCCOCCOCCNc1nc(N2CCN(C(=O)[C@H]([C@@H](C)CC)n3cc([C@@H](N)Cc4ccc(O)cc4)nn3)CC2)nc(N2CCN(C(=O)[C@H](CCCCN)n3cc([C@@H](N)CO)nn3)CC2)n1	52*	x	x	-7	0	-14	0	1
CC(=O)Nc1sc(C)c(C)c1C(=O)OCC(=O)N(CCC#N)c1cc(C)cc(C)c1	21	0	-60	-6	-8	-1	x	x
CCCCc1c(C)nn(-c2nnc3c4ccccc4n(CC)c3n2)c1C	47*	0	20	-9	-10	-8	23	10
CCN(Cc1ccccc1)S(=O)(=O)c1ccc(C(=O)N(CCCN(C)C)c2nc3cc4c(cc3s2)OCCO4)cc1	41*	1	5	-6	-15	-5	20	5
COC(=O)CCC(=O)OC1(C)C(=O)C2=CN(C3CC3)C(c3ccc(OC)cc3)=CC2=C(Br)C1=O (stereo unspecified)	61*	-57	-10	25	29	0	56*	1	Apaf1 inh interf=>100
CC(C)N=c1scc(-c2cccs2)n1/N=C/c1ccc(O)c(O)c1O	34	13	30	9	4	4	x	x
CC(C)(C)C1CCC(CN2C(Nc3ccccc3)=NC[C@@H]2Cc2ccccc2)CC1 (stereo partly specified)	75*	1	12	-15	-18	-4	17	11
Cc1ccc(NC(=O)COc2ccccc2)cc1Cl	8	0	10	13	2	-4	x	x
Cc1ccc(NCc2ccco2)cc1C	-1	-3	-1	-5	13	7	x	x
O=[N+]([O-])c1ccc(CSc2ccc(S(=O)(=O)N3CCCCCC3)cn2)cc1	18	4	15	6	-5	-3	x	x
COc1cccc(C(C)(O)c2nc(-c3ccc(C)c(C)c3)cs2)c1 (stereo unspecified)	x	3	6	x	x	x	x	x
Cc1ccc2c(c1)c1cccc3c1n2CCN3CCC(N)=O	51*	6	-397	15	41	28	22	11
O=C(c1ccccc1)c1ccc(OCC(O)CNC2CCCc3ccccc32)cc1 (stereo unspecified)	52*	0	14	-8	8	-3	20	10
CNC(=O)c1[nH]nc2c1CCc1cc(OC)ccc1-2	5	1	22	-3	-40	8	x	x
CC(=O)Oc1ccc(/C=C2/C(=O)N(c3ccccc3)N=C2C)cc1	91*	2	45*	4	14	36	12	-2
Cc1ccc(N=Nc2c(N)[nH]n3c(=O)cc(-c4ccccc4)nc23)cc1	55*	3	74*	4	1	2	64*	4	Apaf1 inh interf=>100
COC(=O)C[C@@H]1CC[C@H](NS(=O)(=O)c2ccccc2F)[C@@H](CO)O1	x	5	19	x	x	x	x	x
Cc1[nH]c2ccccc2c1C(C#N)(C#N)C1C(=O)c2ccccc2C1=O	73*	-70	-446	11	6	16	45*	0	Apaf1 inh interf=>100
COc1ccc(NC(=O)CN(C)C(=O)C2CSC3(C)CCC(=O)N23)cc1 (stereo unspecified)	43*	-1	11	1	11	0	34	16
Cn1nc(-c2ccccn2)nc2c(=O)n(C)c(=O)nc1-2	98*	33*	93*	97*	-8	96*	100*	-1	Apaf1 inh interf=>100
CN(C)CCCNC(=O)CC1C[C@H](C(=O)N2CCCCC2)[C@@]2(CCc3ccccc3)c3[nH]c4ccccc4c3CCN2C1=O (stereo partly specified)	46*	-1	14	8	-2	-1	11	0
CCCCNC(=S)N/N=C/c1cccc(OCC)c1O	-6	-78	-424	8	11	2	x	x
O=C(O)c1cccc(-n2cccc2/C=C/[N+](=O)[O-])c1	-3	1	-36	2	-5	-11	x	x
S=C(Nc1ccccc1)N1CCc2ccccc21	3	2	20	-15	-11	10	x	x
SMILES	Apaf1 inhib	SENP1 inh	SENP8 block-1	SENP8 block-2	SENP6 inh	SENP7 inh	Apaf-1 inh conf2	Rh110 quench	others
CN(C)c1cccc2c1c(NS(=O)(=O)c1cn(C)cn1)nn2C	62*	1	5	6	11	5	17	-3
COc1ccc(NC(=O)CC2Nc3cc(C)c(C)cc3NC2=O)c([N+](=O)[O-])c1 (stereo unspecified)	16	2	24	0	-6	-5	x	x
CN(C)CCCN(C(=O)c1ccc(C(=O)c2ccccc2)cc1)c1nc2cc3c(cc2s1)OCO3	60*	1	14	-2	2	-1	19	4
Cc1ccc(OCC(=O)N/N=C\c2c(C)n(C)c3ccccc23)c([N+](=O)[O-])c1	42*	1	25	0	-4	6	12	6
COc1ccc(/C=C2/C(=O)N(c3ccccc3)N=C2C)cc1	96*	2	91*	11	39	47	16	-2
O=C(OCC(=O)N1CCN(c2ccccc2)CC1)c1cccs1	-7	3	6	-11	-11	-1	x	x
O=C(COC(=O)/C=C/c1ccccc1Cl)NC1CC1	x	1	1	x	x	x	x	x
O=C(COc1ccc(Cl)cc1Cl)Nc1ccc(C(=O)Nc2ccccc2C(=O)O)cc1	7	1	-25	-10	0	-4	x	x
CCOC(=O)C1CCN(c2nc(N)c3c(N)nc(SCC(=O)O)cc3c2C#N)CC1	x	-31	-415	x	x	x	x	x
Nc1nnnn1/N=C/c1ccc(Br)cc1	-9	0	7	-4	-6	-2	x	x
COc1cc(OC)cc(N2C(=O)CC(N3CCC(C(=O)N4CCCCC4)CC3)C2=O)c1 (stereo unspecified)	-9	2	-1	-9	5	-16	x	x
Cc1cc2nn(-c3ccc(Cl)cc3)nc2cc1N	49*	-23	-289	9	9	4	22	3
Oc1ccc(/C=N\Nc2cc(N3CCOCC3)nc(N3CCOCC3)n2)c(O)c1	85*	-23	28	12	47	25	60*	7	Apaf1 inh interf=>100
C#CCOCCOCCOCCNc1nc(N2CCN(C(=O)[C@H](CCCN=C(N)N)n3cc(C(N)[C@@H](C)CC)nn3)CC2)nc(N2CCN(C(=O)[C@H](CCCCN)n3cc([C@@H](N)[C@H](C)CC)nn3)CC2)n1 (stereo partly specified)	50*	3	15	-12	-3	-7	5	6
Cc1ccc2nc(NC(=S)NC(=O)c3ccc(OC(C)C)cc3)sc2c1	5	1	13	1	-6	-9	x	x
Clc1ccc(C2=Nn3c(nnc3-c3n[nH]c4c3CCC4)SC2)cc1Cl	43*	3	10	-4	-2	-3	34	4
